The list is not random: actives were taken first. Their share in the collection is about 1.9%.
SUMO1-SIM PPI: modulators of human SUMO1-mediated protein-protein interactions. P63165. SUMO1 binding to a labelled peptide, TR-FRET, 1 h. inhibition, % at 20 µM. actives 0.33% (n = 360,000). AID 602429; in the data active = inhibition above about 37%
LMPTP inh: LMPTP (human) inhibition; P24666; recombinant LMPTP-A, OMFP fluorogenic substrate, fluorescence intensity; inhibition, % at 20 µM; actives 0.22% (n = 360,000); AID 651560;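 active = compounds that cut the enzyme signal by at least half of the control window in the single-dose screen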
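Assay system: LMPTP-A phosphatase enzyme | Input: 0.625 nM enzyme | Also added: Fluorogenic phosphatase substrate OMFP at 400 µM final | Compound dosing: One test concentration per compound, 20 µM, with 3% DMSO overall | Schedule: 50 min enzyme reaction at room temperature, protected from light | Signal: Fluorescence intensity | Benchmarks: no-enzyme and uninhibited controls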
Scp-1 inhibitor: Scp-1 (human) phosphatase inhibition | Q9GZU7 | Recombinant Scp1, phosphopeptide, malachite green phosphate absorbance | inhibition, % at 20 µM | actives 0.88% (n = 340,000) | AID 493091;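 active = inhibition above about 50% at 20 µM, limit read from the data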
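Material: truncated SCP-1 phosphatase (76-261aa) / Buffer or medium: 50 mM Tris acetate pH 5.5, 0.005% Tween-20, 10 mM MgCl2 / Compound dosing: one concentration, 20 µM, with 1.0% DMSO / Incubation: 45 min room-temperature reaction, 5 min colour, 30 min stabiliser / Detection: colorimetric free-phosphate detection, absorbance 630 nm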
FAS TE block: inhibitors of human fatty acid synthase thioesterase domain. actives 0.67% (n = 360,000). recombinant FAS-TE, OMFH fluorogenic substrate, fluorescence endpoint. P49327. inhibition, % at 15 µM;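 active = compounds whose normalised, plate-corrected inhibition of enzyme fluorescence in the single-dose primary screen is 50% or more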
STEP inh: blocks human striatal-enriched tyrosine phosphatase; P54829; recombinant STEP, OMFP fluorogenic substrate, fluorescence; inhibition, % at 20 µM; actives 0.25% (n = 360,000);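 active = inhibition at 20 µM, scaled per plate between control wells, above about 37%, limit read from the data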
Target sequence (P54829 whole entry, looked up): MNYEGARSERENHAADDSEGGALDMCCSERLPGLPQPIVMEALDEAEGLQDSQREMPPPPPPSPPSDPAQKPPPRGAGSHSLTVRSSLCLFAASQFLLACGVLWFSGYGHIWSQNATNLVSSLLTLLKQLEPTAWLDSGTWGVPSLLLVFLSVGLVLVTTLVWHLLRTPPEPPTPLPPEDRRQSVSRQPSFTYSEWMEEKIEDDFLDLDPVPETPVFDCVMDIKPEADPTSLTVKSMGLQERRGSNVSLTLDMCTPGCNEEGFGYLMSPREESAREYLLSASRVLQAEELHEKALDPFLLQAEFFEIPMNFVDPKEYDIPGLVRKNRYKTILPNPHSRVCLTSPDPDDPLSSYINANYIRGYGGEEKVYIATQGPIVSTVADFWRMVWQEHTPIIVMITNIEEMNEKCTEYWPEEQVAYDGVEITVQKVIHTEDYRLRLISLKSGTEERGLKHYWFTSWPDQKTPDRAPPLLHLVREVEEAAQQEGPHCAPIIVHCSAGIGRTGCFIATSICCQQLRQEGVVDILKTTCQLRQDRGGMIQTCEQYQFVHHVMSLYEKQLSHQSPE
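Assay system: isolated STEP enzyme / Timing: 20 min at room temperature, dark / Doses: 20 µM, 1% DMSO / Technique: fluorescence intensity, excitation 480 nm, emission 540 nm / Reagent: fluorogenic phosphatase substrate OMFP at 25 µM final / Measure: percent inhibition scaled to no-enzyme and uninhibited-enzyme controls, plate-pattern corrected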
FAS-TE inh conf: FAS thioesterase (human) inhibition, confirmation; shares compounds with FAS TE block; recombinant FAS-TE, OMFH fluorogenic substrate, fluorescence; inhibition, % at 15 µM; actives 45% (n = 2,300); AID 624325;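 active = compounds inhibiting the enzyme by at least 50% at 15 µM in any one of the replicates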
Hits are given with their value; – = inactive; · = not tested or not shown.

SMILES	SUMO1-SIM PPI	LMPTP inh	Scp-1 inhibitor	FAS TE block	STEP inh	FAS-TE inh conf
O=C(O)c1c2c(nc3ccccc13)/C(=C/c1ccc(OC(F)F)cc1)CCC2	–	–	–	–	–	·
CN1c2ccccc2C(C)(C)C12CC(c1ccc(S(=O)(=O)N3CCCCC3)cc1)=NO2 (configuration not stated)	–	–	–	74.9	–	–
O=C(Nc1ccc(Cl)cc1)C1Cc2c(-c3ccccc3)ccnc2O1 (configuration not stated)	–	–	·	–	–	·
CCc1cccc(OCC2Cn3c(nc4c3c(=O)n(C)c(=O)n4C)O2)c1 (configuration not stated)	–	–	–	–	–	·
O=c1c2ccccc2nc(SCc2ccc([N+](=O)[O-])cc2)n1CCCO	–	–	–	68	–	50
CCN(CC)S(=O)(=O)c1cccc(-c2n[nH]c(=S)n2/N=C/c2ccc(OC(F)F)cc2)c1	–	–	–	52	–	–
COc1ccc(NC(=O)Nc2cccc3c2O[C@H](CN(C)C(=O)NC2CCCCC2)[C@@H](C)CN([C@H](C)CO)C3=O)cc1	–	–	–	78	–	71
COc1ccccc1C(=O)COC(=O)c1cc([N+](=O)[O-])ccc1N1CCOCC1	–	–	–	68	–	34
Cc1nc2ccc([N+](=O)[O-])cc2c(=O)n1Cc1ccc(Br)cc1	–	–	–	93.0	–	62.9
O=[N+]([O-])c1cc(-c2nnc(C34CC5CC(CC(C5)C3)C4)o2)cc([N+](=O)[O-])c1	–	–	–	52.7	–	–
CC[C@@]1(c2ccccc2)C(=O)N(C(=O)OC)N1C(=O)OC	–	–	–	–	–	·
C[C@H](CO)N1C[C@H](C)[C@@H](CN(C)C(=O)NC2CCCCC2)Oc2c(NC(=O)Nc3ccc4c(c3)OCO4)cccc2C1=O	–	–	–	82	–	85
CCc1ccc(NS(=O)(=O)c2cc3c(cc2C)n(C)c(=O)c(=O)n3C)cc1	–	–	–	74	–	83
COC(=O)C1CC(O)CN1S(=O)(=O)c1ccc2ccccc2c1 (configuration not stated)	–	–	–	–	–	·
Cc1onc(-c2ccccc2Cl)c1C(=O)Nc1ccc(Br)cc1	–	–	–	–	–	·
O=[N+]([O-])c1ccc(/C=N/Nc2nc(N3CCCCC3)nc(N3CCCCC3)n2)cc1	–	–	–	54	–	–
Cc1c(Br)c([N+](=O)[O-])nn1CC(=O)Nc1ccc(C(C)C)cc1	–	–	–	73.4	–	59.0
CCCCCN(C(=O)COC(=O)CSc1ccc([N+](=O)[O-])cc1)c1c(N)n(CCCC)c(=O)[nH]c1=O	–	–	–	58	–	–
CCn1c(SCC(=O)Nc2ccc(C)cc2)nnc1-c1ccccn1	–	–	–	–	–	·
Cn1c(=O)c2c(n(C)c1=O)n(C)c(=O)n2C	–	–	·	–	–	·
CCN(CC)C(=O)Cn1cnc2sc(C(=O)NCCCN3CCOCC3)c(C)c2c1=O	–	–	–	–	–	·
CCOC(=O)N1CCN(S(=O)(=O)N2CCCC(C(=O)NCc3cccc(OC)c3)C2)CC1 (configuration not stated)	–	–	–	–	–	·
Cc1ccc(CC2(C)C(=O)Nc3c(Cl)ccc(Cl)c32)cc1 (configuration not stated)	–	–	·	–	–	·
CC1(C(=O)NCc2ccccc2)CN(S(C)(=O)=O)CC(=O)N1Cc1cccs1 (configuration not stated)	–	–	·	·	·	·
COC(=O)c1ccc(CSc2nc(C(F)F)cc(C)c2C#N)o1	–	–	–	53	–	43
N#Cc1sc(C(N)=O)c(-c2ccccc2)c1-c1ccccc1	–	–	–	–	–	·

Screening results (PubChem)
